bCat nuc transl: modulators of beta-catenin nuclear translocation; HeLa beta-catenin nuclear translocation, immunofluorescence imaging; nuclear translocation activity, % at 5 µM; 190,000 tested, 0.3% active;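 active = nuclear translocation activity above 50% at 5 µM, with a well cell count of 50 or more; inconclusive = wells under 50 cells across six images, flagged as toxic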;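 also: per-cell ratio of nuclear to cytoplasmic median beta-catenin stain intensity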
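assay system = human HeLa cells, endogenous beta-catenin | times = compound treatment 24 h, 37°C, 5% CO2 | detection = Anti-beta-catenin immunofluorescence on PFA-fixed, Triton-permeabilized cells, DAPI nuclei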
HSV replic up: HSV replication enhancement; HSV replication augmentation in cells, fold increase; maximum fold increase; 220,000 tested, 0.005% active; AID 1956; in the data active = maximum fold increase above about 1.5; inconclusive = no clear call, values can overlap the other calls; tested in PC3 cells
Dynein transport: blocks dynein driven cargo transport along microtubules; 3617.4 mouse cells, GR-EGFP nuclear translocation imaging; test concentration mostly 20 µM; stimulated with dexamethasone, 1 µM; stronger effect = lower value; z-score, hits read low; 220,000 tested, 0.47% active;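 active = plate z-score of nuclear minus cytoplasmic receptor signal below a set negative limit, without overly bright fluorescence or cell loss, cut at about -3.5 in these data, passing the limit was not always enough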;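 also: z-score of nuclear minus cytoplasmic ring GR-EGFP intensity difference per well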
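medium = tetracycline-free induction medium containing charcoal-stripped FBS | also added = 1.0 µM final dexamethasone stimulus | schedule = 48 h induction, 1 h compound, 30 min dex at 37 °C | technique = fixed, Hoechst-stained cells imaged at 10x for EGFP | measure = GR-EGFP nuclear translocation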
Lmaj promast: Leishmania major promastigote growth inhibition. AID 1063. Leishmania major promastigotes, resazurin fluorescence viability. inhibition, % at 10 µM. 200,000 tested, 9% active; in the data active = inhibition above about 50%;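 also: promastigotes grown with compound for 44 hours at 28 °C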
MT stabilizer: microtubule stabilizers in HeLa cells | HeLa tubulin immunostaining HCS, 24 h; share of cells brighter than vehicle mean+2SD | % tubulin-high responders, % at 10 µM | 200,000 tested, 0.83% active | AID 2205;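 active = plate Z-score above 3 for both tubulin-high and condensed-nucleus cell shares, with cell loss under 80%, at 10 µM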;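 also: anti alpha tubulin signal scored within the nucleus-defined area of each cell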
Each line names hits and unclear results; the compound was inactive in the other large screens. Compounds with a hit are over-represented: about 8.9% of the library has one in this group of screens.

COc1ccc(OC)c(-c2csc(NC(=O)CSc3ccc([N+](=O)[O-])cc3)n2)c1	Lmaj promast 85.3
O=C(CSc1ccccc1)Nc1ccc(-c2nc3ccccc3[nH]2)cc1	none
Cc1cc(N2C(=O)C=CC2=O)c([N+](=O)[O-])cc1C	Dynein transport -6.27 (no result: bCat nuc transl)
COc1ccc(-c2csc3nc(C)nc(N4CCC(C)CC4)c23)cc1OC	Lmaj promast 90
CCCCn1nnnc1SCC(=O)Nc1ccc(F)cc1	none
O=C(C1=C(O)C(=O)N(CCc2ccccc2)C1c1cccnc1)c1ccco1 (centres undefined)	none
Cc1cc(C(=O)OCC(=O)NCc2ccco2)c(C)n1-c1ccc(F)cc1	bCat nuc transl 82, MT stabilizer 17
NC(=O)C1=C[C@@H](c2coc3ccccc3c2=O)C[C@@H](OCc2ccc(CO)cc2)O1	none (no result: HSV replic up)
CCN(CC)c1ccc(NC(=O)CSc2nc3ccccc3c(=O)n2-c2cc(S(=O)(=O)N(C)C)ccc2C)cc1	Lmaj promast 99.4
O=C(COC(=O)/C=C/c1nc2ccccc2s1)Nc1cccc(Cl)c1Cl	Lmaj promast 59 (no result: bCat nuc transl)
O=C1c2ccccc2C(=O)N1CCCCN(C(=O)c1cc([N+](=O)[O-])ccc1Cl)c1ccc(Cl)cc1	Lmaj promast 58
CC(NC(=O)N(Cc1ccccc1)Cc1ccc2c(c1)OCO2)(C(F)(F)F)C(F)(F)F	Lmaj promast 94 (no result: bCat nuc transl)
CC(C(=O)Nc1cccc(Br)c1)c1ccc([N+](=O)[O-])cc1 (centres undefined)	Lmaj promast 51.2
Cn1nc(C(=O)Nc2cccc(C(F)(F)F)c2)ccc1=O	Lmaj promast 99 (no result: bCat nuc transl)
COc1ccc(Nc2nc(-c3ccc4c(c3)NC(=O)CO4)cs2)cc1	none
Cc1ccc2c(CN3CCN(S(=O)(=O)/C=C/c4ccccc4)CC3)cc(=O)oc2c1	none
CC(C)c1ccc(NC(=O)N2CCCC2C(=O)Nc2ccc(-n3cnnn3)cc2)cc1 (centres undefined)	Lmaj promast 66
CC12C(=O)N(c3ccc(OC(=O)c4ccco4)cc3)C(=O)C1C1c3ccccc3C2c2ccccc21 (centres undefined)	Lmaj promast 58
CC(N)C12CC3CC(CC(C3)C1)C2 (centres undefined)	none
CN(C)c1ccc(C=Nc2ccccc2)cc1	none
CCN(CC)C(=O)c1ccc(/C=C/c2c[nH]c3ccccc23)[n+](C)c1	none (no result: bCat nuc transl)
CC(C(=O)Nc1cccc(S(=O)(=O)N2CCOCC2)c1)N1CCN(C/C=C/c2ccccc2)CC1 (centres undefined)	none
O=C(NCc1cccnc1)c1cccc2c1C(=O)N(C1CCCCC1)C2	none (no result: HSV replic up)
O=C1CN(C(=O)CC2c3ccccc3-c3ccccc32)CC(=O)N1	none (no result: bCat nuc transl)
O=C(NN1C(=O)C2C3c4ccccc4C(c4ccccc43)C2C1=O)c1ccc(Cl)cc1 (centres undefined)	Lmaj promast 72
Fc1ccc(OCCCCN2CCOCC2)cc1	Lmaj promast 85
c1ccc(CCn2nnnc2C(c2cccnc2)N2CCN(c3ccccc3)CC2)cc1 (centres undefined)	Lmaj promast 97
Cc1[nH][nH]c(=O)c1C(c1c(C)[nH][nH]c1=O)c1cn(Cc2ccccc2Cl)c2ccccc12	MT stabilizer 25
CCCS(=O)(=O)c1c(S(=O)(=O)CCC)c2c(C)cccn2c1C(=O)OC	none
O=C(NC(NC(=S)Nc1c(Cl)cc(Cl)cc1Cl)C(Cl)(Cl)Cl)OCc1ccccc1 (centres undefined)	none
Cc1ccc(NC(=O)COC(=O)Cc2csc(-c3ccc(Cl)cc3)n2)cc1C	none
Cc1c(Cl)cccc1NC(=O)N1CCCC1	none
O=c1oc2ccccc2c(Nc2cc3ccccc3cc2O)c1[N+](=O)[O-]	MT stabilizer 17
COc1ccc(C(=S)N2CCOCC2)cc1OC(=O)c1cccc([N+](=O)[O-])c1	none
O=C(O)C1C2C=CC(C2)C1C(=O)N1CCN(C/C=C/c2ccccc2)CC1 (centres undefined)	Lmaj promast 87.9 (no result: HSV replic up)
Cc1ccc(-c2csc(NC(=O)c3ccc(-c4ccccc4)cc3)n2)o1	none
CC[n+]1c(C)sc2cc(OC)ccc21	none
O=C1CN(C(=O)c2ccc(Br)o2)C(c2ccccc2)c2cc(Br)ccc2N1 (centres undefined)	Lmaj promast 69.2 (no result: bCat nuc transl, HSV replic up)
COc1cc(/C=C/C(=O)c2ccc(Cl)s2)cc(OC)c1O	Dynein transport -4, Lmaj promast 100 (no result: bCat nuc transl)
COc1cccc2cc(-c3csc(NC(=O)CCC(=O)NCCCN4CCC(C)CC4)n3)c(=O)oc12	none (no result: Lmaj promast, MT stabilizer)
COc1ccc(CN=C(Nc2ccccc2)SC2CC(=O)N(C)C2=O)cc1 (centres undefined)	none (no result: HSV replic up)
c1csc(C(c2nnnn2C2CCCCC2)N2CCN(c3nc4ccccc4s3)CC2)c1 (centres undefined)	Lmaj promast 93
Cc1ccc(CN2CCN(Cc3ccc4c(c3)OCCO4)CC2CCO)cc1 (centres undefined)	none
Cc1cccc(S(=O)(=O)Nc2ccc(-c3cn4ccccc4n3)cc2)c1	none
Cc1ccc(C)c2[nH]c(=O)c(C(c3nnnn3C3CCCC3)N3CCOCC3)cc12 (centres undefined)	none
CCOc1ncccc1C(=O)OCC(=O)N1CC(=O)Nc2ccccc21	none
CCN1CCN(CCCNC(=O)c2ccc(/C=C3/Sc4ccccc4N(Cc4ccccc4F)C3=O)cc2)CC1	Lmaj promast 98
CCOC(=O)c1nc(N)c(=O)n(-c2ccccc2)n1	none
O=C1OC(c2cccs2)=N/C1=C\c1ccc(-c2cccc(Cl)c2)o1	none
CCn1c(C)nc2cc(C(=O)N/N=C/c3ccccc3)ccc21	none
OCCN1CCN(CC(O)COc2ccc(-c3ccccc3)cc2)CC1 (centres undefined)	Lmaj promast 96
CCCCC(=O)Nc1cccc(C(=O)N/N=C/c2ccc(OC)cc2OC)c1	Lmaj promast 99.7
CCC1=Nc2cc(C(=O)NCc3ccco3)ccc2Sc2ccc(Cl)cc21	Lmaj promast 68
O=C(NCCO)C(=O)NCC1OCCCN1S(=O)(=O)c1cccs1 (centres undefined)	Lmaj promast 56
CNc1ccc(/C=C/C(=O)c2cccc3ccccc23)cc1[N+](=O)[O-]	Lmaj promast 99 (no result: bCat nuc transl)
COc1ccc(CN2C3CCCC2CC(NC(=O)/C=C/c2ccccc2)C3)cc1 (centres undefined)	Lmaj promast 87
Cc1nn(-c2ccc([N+](=O)[O-])cc2)c2c1C(c1cccc(Br)c1)N1C(=N2)C(=O)Nc2ccccc21 (centres undefined)	Lmaj promast 77.3
CC(C)Nc1nc(NC(C)C)nc(N(C)C(N)=O)n1	none
CCN(CC#CCC(O)(c1ccccc1)c1ccccc1)C(C)C	Lmaj promast 87.0
CCn1c(SCC(=O)NC2CCS(=O)(=O)C2)nnc1-c1ccccc1 (centres undefined)	none
Cc1ccc(-c2csc3nc4c5ccccc5c(NCCCN5CCOCC5)nn4c(=O)c23)cc1	Lmaj promast 101
CC(C)CCn1c(=O)c2ccccc2n2c(CN3CCCC3)nnc12	none
COc1ccc(C)cc1-n1c(-c2ccncc2)n[nH]c1=S	none (no result: bCat nuc transl)
COCCN=c1scc(-c2ccco2)n1/N=C/c1ccc(O)c(O)c1O	none

Screening data as filed in PubChem BioAssay.
